Screening data: PubChem, The Scripps Research Institute Molecular Screening Center
Only some compounds are listed: those with a hit (about 2.1% of all), similar ones and a draw of the others.
M5 antag = blocks acetylcholine activation of human M5 receptor; inhibition, % at 3 µM; AID 624040; 360,000 compounds, 0.59% hits; P08912; CHO-hM5 cells, Fluo-8 calcium fluorescence, ACh EC80;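 active = inhibition above a per-plate cutoff, the mean of that plate's test compounds plus 3 SD, cut at about 27% in these data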
CHRM5 agonist = agonists of human muscarinic M5 receptor (CHRM5); P08912; CHO-K1 hM5 cells, Fluo-8 calcium fluorescence; 0% DMSO wells, 100% maximal acetylcholine response; activation, % at 3 µM; 360,000 compounds, 0.19% hits; AID 624037;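 active = activation above the run's mean over test compounds plus 3 SD, cut at about 23% in these data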;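 note: signal is peak over basal fluorescence ratio across the kinetic read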
CHRM1 PAM = potentiates human M1 receptor response to acetylcholine; CHO-K1 hM1, Fluo-8 calcium fluorescence, ACh EC20; 0% = ACh EC20, 100% = maximal ACh; activation, % at 3 µM; 360,000 compounds, 0.088% hits; AID 588819; in the data active = activation above about 19%, passing the limit was not always enough
Target sequence (P11229 whole entry, looked up): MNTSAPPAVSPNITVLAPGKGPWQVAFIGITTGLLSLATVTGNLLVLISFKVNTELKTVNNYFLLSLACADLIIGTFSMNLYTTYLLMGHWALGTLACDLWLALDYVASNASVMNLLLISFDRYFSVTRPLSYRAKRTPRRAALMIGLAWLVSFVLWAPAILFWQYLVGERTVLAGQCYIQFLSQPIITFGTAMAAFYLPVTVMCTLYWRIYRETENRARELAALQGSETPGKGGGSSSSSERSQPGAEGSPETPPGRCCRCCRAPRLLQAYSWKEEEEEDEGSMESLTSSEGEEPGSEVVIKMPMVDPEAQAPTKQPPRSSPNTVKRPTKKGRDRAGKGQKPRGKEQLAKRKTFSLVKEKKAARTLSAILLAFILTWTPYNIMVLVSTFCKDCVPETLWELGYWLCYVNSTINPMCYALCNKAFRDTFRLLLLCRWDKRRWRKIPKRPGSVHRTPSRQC
M5 PAM = potentiates acetylcholine response at human M5 receptor. activation, % at 3 µM. 360,000 compounds, 0.3% hits. CHO-K1 hM5, Fluo-8 calcium, ACh EC20 PAM; 0% = ACh EC20, 100% = ACh EC100;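 active = activation above the run cutoff, the mean activation of all test compounds plus 3 SD, cut at about 18% in these data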
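Replicates: One well per compound, no replicates | System: Human M5 receptor in CHO-K1 cells | Benchmarks: Low control EC20 acetylcholine (0%), high control EC100 acetylcholine (100%) | Probe or stimulus: Acetylcholine, EC20 level | Times: Fluo-8 loading 80 min at 37 °C plus 30 min room temperature | Signal: Intracellular calcium via Fluo-8 fluorescence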
CHRM1 agonist = human M1 muscarinic receptor agonism; 360,000 compounds, 0.33% hits; AID 588814; activation, % at 3 µM; CHO-K1 hM1, Fluo-8 calcium fluorescence, agonist mode; 0% DMSO, 100% acetylcholine EC100;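 active = activation above the run's mean compound activation plus 3 SD, cut at about 16% in these data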;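 note: peak over basal fluorescence ratio within a 140 s kinetic read after compound addition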
M1 antag = antagonists of human M1 muscarinic receptor; inhibition, % at 3 µM; CHO-K1 hM1, Fluo-8 calcium fluorescence, ACh EC80 antagonist; P11229; 360,000 compounds, 1.3% hits; AID 588852;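 active = percent inhibition above its own plate's cutoff, namely the mean of that plate's compound wells plus 3 SD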;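 note: peak over basal fluorescence ratio during 140 s after agonist addition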
Hits are given with their value.

How did OCCCCNCc1ccc(OCc2ccc(Cl)cc2Cl)cc1 do in these assays?
M5 antag: inactive; CHRM5 agonist: inactive; CHRM1 PAM: inactive; M5 PAM: inactive; CHRM1 agonist: inactive; M1 antag: 35

Results for C=CCNC(=O)CC(=O)N/N=C/c1ccccc1F ?
M5 antag: inactive; CHRM5 agonist: inactive; CHRM1 PAM: inactive; M5 PAM: inactive; CHRM1 agonist: inactive; M1 antag: inactive

How did CCN(CC(=O)Nc1ccc(NC(C)=O)cc1)C(=O)c1cc(-c2ccccc2Cl)nc2ccccc12 do in these assays?
M5 antag: inactive; CHRM5 agonist: inactive; CHRM1 PAM: inactive; M5 PAM: inactive; CHRM1 agonist: inactive; M1 antag: 41.0

How did O=C(Nc1ccc(O)c(-c2nc3ccccc3s2)c1)C1=COCCO1 do in these assays?
M5 antag: inactive; CHRM5 agonist: inactive; CHRM1 PAM: inactive; M5 PAM: inactive; CHRM1 agonist: inactive; M1 antag: 78.8

How did O=C(NNC(=S)Nc1ccc(F)cc1)c1cccc([N+](=O)[O-])c1 do in these assays?
M5 antag: inactive; CHRM5 agonist: inactive; CHRM1 PAM: inactive; M5 PAM: inactive; CHRM1 agonist: inactive; M1 antag: inactive

Results for CC(C)(C)N(Cc1ccccc1)C(=O)c1ccc(Br)o1 ?
M5 antag: inactive; CHRM5 agonist: inactive; CHRM1 PAM: inactive; M5 PAM: inactive; CHRM1 agonist: inactive; M1 antag: inactive

Results for COc1cccc(CN2CCC(C(=O)N3CCN(Cc4ccc5c(c4)OCO5)CC3)CC2)c1OC ?
M5 antag: inactive; CHRM5 agonist: inactive; CHRM1 PAM: inactive; M5 PAM: inactive; CHRM1 agonist: inactive; M1 antag: inactive

What do the screens show for `CCCCCCCCCCCCCCCCn1cc[n+](C)c1`?
M5 antag: 48; CHRM5 agonist: inactive; CHRM1 PAM: inactive; M5 PAM: inactive; CHRM1 agonist: inactive; M1 antag: 42

Results for c1ccc(CNc2cncnc2)cc1 ?
M5 antag: inactive; CHRM5 agonist: inactive; CHRM1 PAM: inactive; M5 PAM: inactive; CHRM1 agonist: inactive; M1 antag: inactive

How did Clc1ccc(C(CCN2CCCC2)Cc2ccccc2)cc1 (configuration not stated) do in these assays?
M5 antag: inactive; CHRM5 agonist: inactive; CHRM1 PAM: inactive; M5 PAM: inactive; CHRM1 agonist: inactive; M1 antag: 84

What do the screens show for `CCOC(=O)Cc1ccc(Nc2nc(NCCOC)nc3ccsc23)cc1`?
M5 antag: inactive; CHRM5 agonist: inactive; CHRM1 PAM: inactive; M5 PAM: inactive; CHRM1 agonist: inactive; M1 antag: 42

What do the screens show for `Cn1c(=O)c2[nH]c(CCCCc3nc4ccccc4[nH]3)nc2n(C)c1=O`?
M5 antag: inactive; CHRM5 agonist: inactive; CHRM1 PAM: inactive; M5 PAM: inactive; CHRM1 agonist: inactive; M1 antag: inactive

How did COCCNC(=O)C(=O)N/N=C/c1ccccc1C(F)(F)F do in these assays?
M5 antag: inactive; CHRM5 agonist: inactive; CHRM1 PAM: inactive; M5 PAM: inactive; CHRM1 agonist: inactive; M1 antag: inactive

What do the screens show for `CC1CCCC(NS(=O)(=O)c2cc3c(cc2Cl)NC(=O)CO3)C1C` (configuration not stated)?
M5 antag: inactive; CHRM5 agonist: inactive; CHRM1 PAM: inactive; M5 PAM: inactive; CHRM1 agonist: inactive; M1 antag: inactive

Results for CCN(CC(=O)Nc1c(F)cccc1F)C(=O)Cc1ccsc1 ?
M5 antag: inactive; CHRM5 agonist: inactive; CHRM1 PAM: inactive; M5 PAM: inactive; CHRM1 agonist: inactive; M1 antag: inactive

Results for COc1ccc(OC)c(S(=O)(=O)Nc2ccc3[nH]c(=O)[nH]c3c2)c1 ?
M5 antag: inactive; CHRM5 agonist: inactive; CHRM1 PAM: inactive; M5 PAM: inactive; CHRM1 agonist: inactive; M1 antag: inactive

Results for CCN(Cc1ccccc1)C(=O)c1cc(-c2ccc(OC)c(OC)c2)nc2ccccc12 ?
M5 antag: inactive; CHRM5 agonist: inactive; CHRM1 PAM: inactive; M5 PAM: inactive; CHRM1 agonist: inactive; M1 antag: 34.8

Results for Cc1ccc2[nH]c3c(c2c1)CN(C(=O)CN(C)CC1OCCO1)CC3 ?
M5 antag: inactive; CHRM5 agonist: inactive; CHRM1 PAM: inactive; M5 PAM: inactive; CHRM1 agonist: inactive; M1 antag: inactive

What do the screens show for `COc1ccc(-c2ccc(SCC(=O)N3CCN(c4ccccc4)CC3)nn2)cc1`?
M5 antag: inactive; CHRM5 agonist: inactive; CHRM1 PAM: inactive; M5 PAM: inactive; CHRM1 agonist: inactive; M1 antag: inactive

Results for CCOC(=O)N1CCC(N(CCN(C)C)C(=S)Nc2ccccc2OCC)CC1 ?
M5 antag: inactive; CHRM5 agonist: inactive; CHRM1 PAM: inactive; M5 PAM: 38; CHRM1 agonist: inactive; M1 antag: inactive

Results for NC(=O)CCN1CCN(Cc2nc(C(c3ccccc3)c3ccccc3)no2)CC1 ?
M5 antag: inactive; CHRM5 agonist: inactive; CHRM1 PAM: inactive; M5 PAM: inactive; CHRM1 agonist: inactive; M1 antag: 28.6

Results for Cc1ccc2c(COC(=O)C3=COCCO3)cc(=O)oc2c1 ?
M5 antag: inactive; CHRM5 agonist: inactive; CHRM1 PAM: inactive; M5 PAM: inactive; CHRM1 agonist: inactive; M1 antag: inactive

Results for CCN(c1ccccc1)S(=O)(=O)c1ccc(NC(=O)c2nc(S(C)(=O)=O)ncc2Cl)cc1 ?
M5 antag: 29; CHRM5 agonist: inactive; CHRM1 PAM: inactive; M5 PAM: inactive; CHRM1 agonist: inactive; M1 antag: inactive

How did O=C(COC(=O)c1ccncc1)Nc1cc(Cl)ccc1Cl do in these assays?
M5 antag: inactive; CHRM5 agonist: inactive; CHRM1 PAM: inactive; M5 PAM: inactive; CHRM1 agonist: inactive; M1 antag: inactive

Results for O=C(COc1cccnc1[N+](=O)[O-])Nc1ccc2c(c1)OC(F)(F)O2 ?
M5 antag: inactive; CHRM5 agonist: inactive; CHRM1 PAM: inactive; M5 PAM: inactive; CHRM1 agonist: inactive; M1 antag: 50

What do the screens show for `CC1CC(C)CN(CCOCCSc2ccc(Cl)cc2)C1` (configuration not stated)?
M5 antag: inactive; CHRM5 agonist: inactive; CHRM1 PAM: inactive; M5 PAM: inactive; CHRM1 agonist: inactive; M1 antag: 35

How did CCOc1ccc(NCc2cccn2-c2nnc(N3CCC(C(=O)NCCCN4CCCCC4CC)CC3)s2)cc1 (configuration not stated) do in these assays?
M5 antag: inactive; CHRM5 agonist: inactive; CHRM1 PAM: inactive; M5 PAM: inactive; CHRM1 agonist: inactive; M1 antag: 88
